Test results as given in ChEMBL document CHEMBL3352067, “1,8-Naphthyridines IX. Potent anti-inflammatory and/or analgesic activity of a new group of substituted 5-amino[1,2,4]triazolo[4,3-a][1,8]naphthyridine-6-carboxamides, of some their Mannich base derivatives and of one novel substituted …” (Eur J Med Chem, 2014).
The source made the active and inactive calls. No cut-off for these calls is given here.

What was measured:
[1] = system: Mus musculus; experiment: Antinociceptive activity in Swiss mouse assessed as inhibition of acetic acid-induced writhing at 100 mg/kg, po administered 1 hr prior to acetic acid challenge measured for 30 mins; format: functional
Outline: (§1)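 Swiss mice (25–35 g, either sex), fasted overnight, given compound orally in 0.5% methylcellulose; controls received vehicle; groups of 8–10. Writhes, scored as complete extension of either hind limb, counted over 30 min after injection of the noxious agent. Percent inhibition derived from the difference in writhing between treated and control groups.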

[2] = system: Rattus norvegicus; experiment: Antiinflammatory activity in Wistar rat assessed as inhibition of carrageenan-induced paw oedema at 100 mg/kg, po administered 1 hr prior to carrageenan challenge; format: functional
Outline: (§2)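 Wistar rats (250–300 g, either sex), fasted overnight, dosed by oral gavage with compound suspended in 0.5% methylcellulose; controls got vehicle. Groups of 8–10. 1 h later 0.1 mL 1% carrageenan injected subcutaneously into hind paw plantar surface; paw volume measured by plethysmometer immediately and 3 h later. Inhibition calculated from swelling difference versus controls (control = 100).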

[3] = system: Rattus norvegicus; experiment: Antiinflammatory activity in Wistar rat assessed as inhibition of carrageenan-induced paw oedema at 50 mg/kg, po administered 1 hr prior to carrageenan challenge; format: functional; outline: as §2
[4] = system: Rattus norvegicus; experiment: Antiinflammatory activity in Wistar rat assessed as inhibition of carrageenan-induced paw oedema at 25 mg/kg, po administered 1 hr prior to carrageenan challenge; format: functional; outline: as §2
[5] = system: Mus musculus; experiment: Antinociceptive activity in Swiss mouse assessed as inhibition of acetic acid-induced writhing at 25 mg/kg, po administered 1 hr prior to acetic acid challenge measured for 30 mins; format: functional; outline: as §1
[6] = system: Mus musculus; experiment: Antinociceptive activity in Swiss mouse assessed as inhibition of acetic acid-induced writhing at 50 mg/kg, po administered 1 hr prior to acetic acid challenge measured for 30 mins; format: functional; outline: as §1
[7] = system: Mus musculus; experiment: Antinociceptive activity in Swiss mouse assessed as inhibition of acetic acid-induced writhing at 12.5 mg/kg, po administered 1 hr prior to acetic acid challenge measured for 30 mins; format: functional; outline: as §1
[8] = system: Mus musculus; experiment: Antinociceptive activity in Swiss mouse assessed as inhibition of acetic acid-induced writhing at 6.25 mg/kg, po administered 1 hr prior to acetic acid challenge measured for 30 mins; format: functional; outline: as §1
[9] = system: Rattus norvegicus; experiment: Antiinflammatory activity in Wistar rat assessed as inhibition of carrageenan-induced paw oedema at 12.5 mg/kg, po administered 1 hr prior to carrageenan challenge; format: functional; outline: as §2
[10] = system: Rattus norvegicus; experiment: Antiinflammatory activity in Wistar rat assessed as inhibition of carrageenan-induced paw oedema at 6.25 mg/kg, po administered 1 hr prior to carrageenan challenge; format: functional; outline: as §2
[11] = system: Mus musculus; experiment: Sedative activity in Swiss mouse assessed as inhibition of spontaneous locomotor activity at 100 mg/kg, po measured for 30 mins by open-field test; format: organism-based; design: dose 100 mg/kg, route oral; details: in vivo, 0.5 h
Outline: (§3)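 Swiss mice (25-35 g, either sex), fasted overnight, given compound orally by gavage suspended in 0.5% methylcellulose; vehicle controls; groups of 8-10. Spontaneous locomotor activity recorded by videocamera with video-tracking as distance (m) travelled in 30 min; Student's t-test vs controls.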

[12] = system: Mus musculus; experiment: Sedative activity in Swiss mouse assessed as inhibition of spontaneous locomotor activity at 50 mg/kg, po measured for 30 mins by open-field test; format: organism-based; design: dose 50 mg/kg, route oral; details: in vivo, 0.5 h; outline: as §3
[13] = system: Mus musculus; experiment: Sedative activity in Swiss mouse assessed as inhibition of spontaneous locomotor activity at 25 mg/kg, po measured for 30 mins by open-field test; format: organism-based; design: dose 25 mg/kg, route oral; details: in vivo, 0.5 h; outline: as §3
[14] = system: Mus musculus; experiment: Sedative activity in Swiss mouse assessed as inhibition of spontaneous locomotor activity at 12.5 mg/kg, po measured for 30 mins by open-field test; format: organism-based; design: dose 12.5 mg/kg, route oral; details: in vivo, 0.5 h; outline: as §3
[15] = Antiplatelet activity in guinea pig platelet rich plasma assessed as inhibition of ADP-induced aggregation by aggregometry; format: functional, cell-free; details: Cavia porcellus
Outline: (§4)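 Guinea pig blood drawn by cardiac puncture into 3.8% citrate (1:9). PRP obtained by spinning at 180 g for 15 min, PPP at 2000 g for 10 min. PRP preincubated 5 min at 37 °C with compound or DMSO (≤0.5% final), then aggregation triggered by U46619, ADP or arachidonic acid. Born turbidimetry at 37 °C with stirring; percent inhibition versus control; tested within 3 h.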

[16] = Antiplatelet activity in guinea pig platelet rich plasma assessed as inhibition of arachidonic acid-induced aggregation by aggregometry; format: functional, cell-free; details: Cavia porcellus; outline: as §4
[17] = Antiplatelet activity in guinea pig platelet rich plasma assessed as inhibition of U46619-induced aggregation by aggregometry; format: functional, cell-free; details: Cavia porcellus; outline: as §4
[18] = system: Rattus norvegicus; experiment: Antiinflammatory activity in Wistar rat assessed as inhibition of carrageenan-induced paw oedema at 3.12 mg/kg, po administered 1 hr prior to carrageenan challenge; format: functional; outline: as §2
[19] = system: Rattus norvegicus; experiment: Antiinflammatory activity in Wistar rat assessed as inhibition of carrageenan-induced paw oedema at 1.6 mg/kg, po administered 1 hr prior to carrageenan challenge; format: functional; outline: as §2
[20] = system: Rattus norvegicus; experiment: Antiinflammatory activity in Wistar rat assessed as inhibition of carrageenan-induced paw oedema at 0.8 mg/kg, po administered 1 hr prior to carrageenan challenge; format: functional; outline: as §2
[21] = system: Rattus norvegicus; experiment: Acute gastrolesivity in Wistar rat assessed as stomach lesions at 100 mg/kg, po measured after 5 hrs; format: toxicity, organism-based; design: dose 100 mg/kg, route oral; details: in vivo
Outline: (§5)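 Wistar rats (250-300 g, either sex), fasted overnight, dosed by oral gavage in 0.5% methylcellulose (1 mL 100 g^-1); groups of 8-10. Stomachs excised 5 h post-dose, fixed with 2% formalin, opened along greater curvature, examined by stereomicroscope by blinded observer. Read-out: number of rats with gastric damage over number treated.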

[22] = system: J774; experiment: Antiinflammatory activity in mouse J774 cells assessed as inhibition of LPS-induced NO production at 100 uM after 6 hrs by Griess assay; format: functional, cell-based
Outline: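 J774 murine macrophages grown in DMEM with 10% FBS and 2 mM glutamine at 37 °C, 5% CO2. Cells plated at 2.5 × 10⁵/mL, left to adhere overnight, and the medium refreshed. Compound added together with LPS. Supernatants taken after 6 h; nitrite measured with Griess reagent (10 min) as absorbance at 540 nm, with fresh medium as blank.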

[23] = system: Rattus norvegicus; experiment: Acute gastrolesivity in Wistar rat assessed as stomach lesions at 10 mg/kg, po measured after 5 hrs; format: toxicity, organism-based; design: dose 10 mg/kg, route oral; details: in vivo; outline: as §5

| SMILES | inhibition in vivo at 100 mg/kg [1] | inhibition in vivo at 100 mg/kg [2] | inhibition in vivo at 50 mg/kg [3] | inhibition in vivo at 25 mg/kg [4] | inhibition in vivo at 25 mg/kg [5] | inhibition in vivo at 50 mg/kg [6] | Activity [11] | further results |
| --- | --- | --- | --- | --- | --- | --- | --- | --- |
| CC(C)NC(=O)c1c(NC(C)C)c2cccnc2n2c(C(C)C)nnc12 | 0% | 34% | 33% | 9% | – | – | – | – |
| CCN1CCN(c2c(C(=O)N(CC)CC)c3nnc(C(C)C)n3c3ncccc23)CC1 | 100% | 31% | 35% | 36% | 72% | 74% | Toxic | inhibition in vivo at 12.5 mg/kg [7]: 50%; inhibition in vivo at 6.25 mg/kg [8]: 0%; inhibition in vivo at 12.5 mg/kg [9]: 31%; inhibition in vivo at 6.25 mg/kg [10]: 8%; Activity [12]: Toxic; Activity [13]: Toxic; Activity [14]: Toxic |
| CCN(CC)C(=O)c1c(N2CCN(C)CC2)c2cccnc2n2c(CN3CCOCC3)nnc12 | 37% | 8% | – | – | – | – | – | – |
| CCN(CC)C(=O)c1c(N2CCN(CCO)CC2)c2cccnc2n2c(C(C)C)nnc12 | 85% | 0% | – | – | 48% | 96% | Toxic | inhibition in vivo at 12.5 mg/kg [7]: 13%; Activity [12]: Toxic; Activity [13]: Toxic |
| CCc1nnc2c(C(=O)N(CC)CC)c(N3CCN(C)CC3)c3cccnc3n12 | 95% | 39% | 29% | 22% | 10% | 81% | Toxic | Activity [12]: Toxic |
| CC(=O)Oc1ccccc1C(=O)O [ASPIRIN] | – | – | – | – | – | – | – | IC50 [15]: > 500 µM; IC50 [16]: 45 µM; IC50 [17]: > 500 µM |
| CCNC(=O)c1c(NC(CC)CC)c2cccnc2n2c(C(C)C)nnc12 | 34% | 60% | 35% | 30% | 0% | 41% | – | inhibition in vivo at 12.5 mg/kg [9]: 12% |
| CCN(CC)C(=O)c1c(N2CCN(C)CC2)c2cccnc2n2c(CN3CCN(C)CC3)nnc12 | 0% | 0% | – | – | – | – | – | – |
| CCN(CC)C(=O)c1c(NC(C)C)c2cccnc2n2c(CN3CCOCC3)nnc12 | 0% | 0% | – | – | – | – | – | – |
| CCN(CC)C(=O)c1c(NCC(C)C)c2cccnc2n2c(=O)cc(C)nc12 | 71% | 15% | – | – | 0% | 54% | – | – |
| CCN(CC)C(=O)c1c(NC(C)C)c2cccnc2n2c(CN3CCN(C)CC3)nnc12 | 0% | 13% | – | – | – | – | – | – |
| CCCNC(=O)c1c(NC(C)C)c2cccnc2n2c(C(C)C)nnc12 | 0% | 72% | 63% | 70% | – | 0% | – | inhibition in vivo at 12.5 mg/kg [9]: 44%; inhibition in vivo at 6.25 mg/kg [10]: 19% |
| CCNC(=O)c1c(NC(C)C)c2cccnc2n2c(C(C)C)nnc12 | 66% | 80% | 72% | 57% | 15% | 64% | Toxic | inhibition in vivo at 12.5 mg/kg [9]: 54%; inhibition in vivo at 6.25 mg/kg [10]: 40%; inhibition in vivo at 3.12 mg/kg [18]: 31%; inhibition in vivo at 1.6 mg/kg [19]: 31%; inhibition in vivo at 0.8 mg/kg [20]: 0%; Activity [21]: Non-toxic; IC50 [15]: 281 µM; IC50 [16]: 24 µM; IC50 [17]: 89 µM; inhibition [22]: inactive |
| CNC(=O)c1c(NC(C)C)c2cccnc2n2c(C(C)C)nnc12 | 67% | 50% | 3% | – | – | 11% | Toxic | – |
| COc1ccc2c(c1)c(CC(=O)O)c(C)n2C(=O)c1ccc(Cl)cc1 [INDOMETHACIN] | – | – | – | – | – | – | – | Activity [23]: Toxic |
